According to the EternaBench riboswitch data:

System: MS2 coat protein
Assay: apparent Kd, MS2 coat protein; higher = weaker binding; RNA-MaP array; FMN 200 µM where present
In short: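 SNAP-549-labelled MS2 coat protein, doubled from 0.7 or 1.5 nM to 3 µM, was titrated over designs transcribed by stalled E. coli RNA polymerase on Illumina sequencing-chip clusters. Titrations were run without and then with constant ligand in 100 mM Tris-HCl pH 7.5, 80 mM KCl, 4 mM MgCl2, BSA, DTT, yeast tRNA and Tween-20. The apparent Kd is the median of filtered per-cluster fits to green signal normalised to red-channel RNA signal and control-cluster median Fmax.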

[1] = designed as: OFF switch for flavin mononucleotide, no ligand
[2] = ligand present: flavin mononucleotide, designed as: OFF switch for flavin mononucleotide
[3] = designed as: ON switch for flavin mononucleotide, no ligand
[4] = ligand present: flavin mononucleotide, designed as: ON switch for flavin mononucleotide

| Sequence | apparent Kd [1] | apparent Kd [2] | apparent Kd [3] | apparent Kd [4] |
| --- | --- | --- | --- | --- |
| UCCUUGUCCUGAGGAUAUCCGUGGUUCCCGAAAGGAGAAGGCAGGACAUGAGGAUCACCCAUGUACCCAGAUAUCGUACAGAGA | 50.4 nM | 360 nM | – | – |
| UCGAGCAGGGAAUGGUCGCUGAAGUAGGAUAUCCGCGUGGCCGUCCACAUGAGGAUCACCCAUGUGGAGAAGGGCUACAGCGAA | 6.07 nM | 6.58 nM | – | – |
| UCGAUAAGGAGAGGAUAUGGACAUGAGGAUCACCCAUGUACAUGGGAAUAUAUACUGAAUUUUUACUAGAAGGCUUACAUAUUU | 16.7 nM | 13.6 nM | – | – |
| UCGCCACAUGAGGAUCACCCAUGUCAGGAUAUCUAGAUGCGUCUUGAGCUCAAGCGCUGGAGAAGGGAUUGGGU | 235 nM | 67.5 nM | – | – |
| UCGCGGGAGCAGAAGGGAUAGGCCUAUUGUCGUGAGGUCUACACUUAACAUGAGGAUCACCCAUGUCAGGAUAUGCCCACGCGA | 4.68 nM | 4.64 nM | – | – |
| UCGCUGCGAGGAUAUACGUGCGCGCGCUUUCGUUUGCGCGUACAUGAGGAUCACCCAUGUAGAAGGCGCGCUGC | 16.2 nM | 15.8 nM | – | – |
| UCGGUUACAUGAGGAUCACCCAUGUCUCGGGCCCUAUUUAGCAGAAGGCCAGCUGGGCUACGGAUGGAGGAUAUGCUUAUGGCC | – | – | 147 nM | 36.5 nM |
| UCGUAUAAGGGCAUUACACAUGAGGAUCACCCAUGUACGUUAGAGGAUAUGCAUUCCAGUCGAACGUAGAAGGCUAGAGAAGGG | 118 nM | 117 nM | – | – |
| UCGUAUAAGGGCAUUACACAUGAGGAUCACCCAUGUACGUUAGAGGAUAUGCAUUUCAGUUGAACGUAGAAGGCUAGAGAAGGG | 117 nM | 103 nM | – | – |
| UCGUGAAGGACAGGAUAUGGACAUGAGGAUCACCCAUGUACAUGGGAAUAUAUACUGAAUUUAUACUAGAAGGGUUACAUAAAU | 27.4 nM | 16.7 nM | – | – |
| UCGUGAAGGACAGGAUAUGGACAUGAGGAUCACCCAUGUACAUGGGAAUAUAUACUGAAUUUGUACUAGAAGGGUUACAUAAAU | 26.1 nM | 20.1 nM | – | – |
| UCGUGUAUAGAGGAUAUAUUAUUUUUUUUAACAAUAGAAGGCUAAACAUGAGGAUCACCCAUGUAUUUUUUUUU | 31.4 nM | 44 nM | – | – |
| UCGUUUAUACAAGGAUAUCAAUUUUAGCUUAAUUCAACAUGAGGAUCACCCAUGUAACUAUGGAGUGAGAAGGUGUAAUGGCUU | – | – | 522 nM | 222 nM |
| UCUAAUUAAAAUGAUUCAUCAACACAGGAUAUACCCGCAACAUGAGGAUCACCCAUGUAGGCCCGGUAGAAGGGUGCUUGGGAG | – | – | 20.5 nM | 6.9 nM |
| UCUCGACAUGAGGAUCACCCAUGUCAGGAUAUUGUAUUGGAGGUUUUUUACCUUAUGGCAAGAAGGGAUGUGUG | 20.6 nM | 21.6 nM | – | – |
| UCUGUUUUGCGAGGAUAUCGACCAUUCCUCUUAACAUGAGGAUCACCCAUGUGCUAAUCCUACAACGAGAAGGCGCUCAUACUC | 250 nM | 348 nM | – | – |
| UCUUAACAUGAGGAUCACCCAUGUGAGGAUAUGAUGCAGCAGUGGUCUACGCUGUGCAUCAGAAGGUACAUGGG | 23 nM | 20.1 nM | – | – |
| UCUUAUUGCAAGGAUAUGCUAUUUAUUUUUUUUGCAGAAGGUGCAACAUGAGGAUCACCCAUGUUUCCGGGCAU | 19.2 nM | 42.7 nM | – | – |
| UGAAAACAUGAGGAUCACCCAUGUCUAGGAGAUCGAGGAUAUGGGCCGGCACUAGGCGGGCCAGAAGGCGAAAAGU | – | – | 60.8 nM | 26.6 nM |
| UGAACCUUCACAGGAUAUCAUGCGAAAAUUGCGUGAGAAGGGUGAAUAUGGUGUUCAUAGUUGCACAUGAGGAUCACCCAUGUA | – | – | 191 nM | 128 nM |
| UGAAUGGUGAUAGGAUAUACAUGAGGAAUCCUCGUAGAAGGAUCACGACAUGAGGAUCACCCAUGUAGCCGUCCGUAGACGGCC | – | – | 227 nM | 470 nM |
| UGACCCAUGACAUGAGAUGACAUGAGGAUCACCCAUGUUUACAAGGAUAUGUUGAUGAAACAUCAACAGAAGGUGUAAUGGGAU | 53.7 nM | 385 nM | – | – |
| UGACUAGCAAUGUAUCGAAAGAUCACAUGAGGAUCACCCAUGUAGGAUAUGAGCAGAAAAUCUGCUCAGAAGGACAUGCUAGUC | 5.88 nM | 6.04 nM | – | – |
| UGAGCUGAAGGAUAUGCGUAAUCUCGGUGACGAGUAGAUCUACAUGAGGAUCACCCAUGUAGAAGGUCAGUUCU | 15.5 nM | 17.5 nM | – | – |
| UGAUCGAAAGAUCAUAGAUUCUGCUAGGAUAUGCAGAAGUUGCGAUUUACAUGAGGAUCACCCAUGUAGAAGGAGUAGAGUCUA | 7.16 nM | 7.16 nM | – | – |
| UGAUCGAAAGAUCAUAGAUUCUGCUAGGAUAUGCAGAAGUUGCGCUUUACAUGAGGAUCACCCAUGUAGAAGGAGUAGAGUCUA | 6.59 nM | 6.78 nM | – | – |
| UGAUCGAGAGAUCUUAGAUUCUGGUAGGAUAUACAAAAGUUGCGCUUUACAUGAGGAUCACCCAUGUAGAAGGACUAGAGUCUA | 7.45 nM | 8.66 nM | – | – |
| UGAUCGAGAGAUCUUAGAUUCUGGUAGGAUAUACAUUAAAAUAGCUUUACAUGAGGAUCACCCAUGUAGAAGGACUAGAGUCUA | 7.8 nM | 8.67 nM | – | – |

| Sequence | apparent Kd [1] | apparent Kd [2] | apparent Kd [3] | apparent Kd [4] |
| --- | --- | --- | --- | --- |
| UGAUCGGAGACAGGAUAUGUGACUGCAUAGUGCACAGAAGGGUCUACAUGAGGAUCACCCAUGUCACCGAACAUCAAACAACAA | – | – | 433 nM | 41.9 nM |
| UGAUCUAUGUAGAAGGCCCAUAUCUAUAUUUAGGGAGGAUAUACAUGAGGAUCACCCAUGUAUAGAGCUGGUGGACUGGUCAGC | 30.7 nM | 88.6 nM | – | – |
| UGAUCUUUUGUUAGGAUAUGCUGGGUUUUUUCUCAGCAGAAGGGACAUGAGGAUCACCCAUGUUCUCUCUUUUU | 9.49 nM | 11.6 nM | – | – |
| UGAUCUUUUGUUAGGAUAUGCUGUUUUUUUUUUCAGCAGAAGGGACAUGAGGAUCACCCAUGUUUUGUCAUAAA | 12.4 nM | 24.9 nM | – | – |
| UGAUUGGACAGAGGAUAUACGUGCUAGAGAUACUAGCAAAAUAUCCUCACAUGAGGAUCACCCAUGUAGAAGGCUGUCCAAUCU | 17.3 nM | 85.1 nM | – | – |
| UGCAGACGAGGAUAUAGAUUUAAGUACAUGAGGAUCACCCAUGUGCAUAUGUAUUUAGAUUUAGAAGGCGUCUGCU | 415 nM | 383 nM | – | – |
| UGCAGGCGAGGAUAUGCUCGGGUUGCUUGUCGAGAGGAUGCACAUGAGGAUCACCCAUGUAGAAGGUGUCUAUG | 47.5 nM | 56.2 nM | – | – |
| UGCAUACAUGAGGAUCACCCAUGUCAACUUAGUCGAGGAUAUGGGCAGCCCUGAGGCGAACCAGAAGGCGAAUUGU | – | – | 73.5 nM | 26.4 nM |
| UGCAUGCUAGGAUAUACGGGACAUUAGGGUUCGUUGUGUGGACAUGAGGAUCACCCAUGUAGAAGGAGCGUGCU | 85.6 nM | 243 nM | – | – |
| UGCAUGUAAGGAUAUGCACUGCGCGAGCCUGGCUCGCAAAGGCAGAAGGUACAUGAGGAUCACCCAUGUGAGAA | 91.5 nM | 99.7 nM | – | – |
| UGCAUGUAAGGAUAUGCAUCCGCCGACGUCCCGGCGCCACAGCAGAAGGUACAUGAGGAUCACCCAUGUGUCCC | 21.3 nM | 49.2 nM | – | – |
| UGCCGUUGAGGAUAUACAUUGAAUAAGAUUCAUGUAAAACUACAUGAGGAUCACCCAUGUAGAAGGCAAUGGCU | 18.3 nM | 29.6 nM | – | – |
| UGCCUUUGAGGAUAUACAUUGAAUUUGAUUCAUGUAAAACUACAUGAGGAUCACCCAUGUAGAAGGCAAGGGCU | 18.7 nM | 27.7 nM | – | – |
| UGCGAUGCAGUUGGCCCUGGGCGAGAGGAUAUGGGCAGCGGGACAUGAGGAUCACCCAUGUUCUCUCAGAAGGCUCGAGCAGGC | – | – | 256 nM | 91.6 nM |
| UGCUGGUGACAGCAUCCAUCAAAACAUGAGGAUCACCCAUGUAGAAGGCUGUACGGUUACCGUACAGAGGAUAUACAAUGAUGA | 13.9 nM | 22.2 nM | – | – |
| UGGAAUUGCGAGAAGGACAUGAGGAUCACCCAUGUAGGAUAUCGACCUAGGUGCAGAUCGUUAUAGGAUCUCUUCGCUUCUAGG | – | – | 16.7 nM | 7.14 nM |
| UGGACCGAGCUAUCGGUUGACUCGAAGGAUAUGACAUGAGGAUCACCCAUGUGGGAUCUAAAUUGUCAGAAGGUUGGUUCUGGG | 367 nM | 140 nM | – | – |
| UGGACCGAGCUAUCGGUUGACUGGGAGGAUAUGACAUGAGGAUCACCCAUGUGGGAUCUAAAUUGUCAGAAGGCUCGUUCUGGG | – | 234 nM | – | – |
| UGGAUGGUAUGAGGAUAUGCGCGCGAAACGCGCGCAGAAGGCAUGUCAAUAGACAUGAGGAUCACCCAUGUAUUAUCUAUCCAA | – | – | 203 nM | 14.8 nM |
| UGGAUGUGGGUUCCACAUGAGGAUCACCCAUGUACCGAUGAGAGAAGGCGCGCUGGUUCCCAGGGCGAGGAUAUCUACAUUCAA | 5.63 nM | 14.2 nM | – | – |
| UGGCGUAUCGAAGGAUAUCUGGGCUUACUCGGAGGAUCGACAUGAGGAUCACCCAUGUAUGACCAAGAGAAGGUCGAGGACGUA | 141 nM | 253 nM | – | – |
| UGGCUACAUGAGGAUCACCCAUGUCAGGAUAUGCCGUCGGCUUGCCUUCGUCGUUCGGGUAGAAGGGACUGCGG | 28.1 nM | 28.1 nM | – | – |
| UGGCUACAUGAGGAUCACCCAUGUCAGGAUAUGCCGUUGGAUUGACAUCGUCGUACGGGUAGAAGGGACUGCGU | 59.8 nM | 58.3 nM | – | – |
| UGGCUACAUGAGGAUCACCCAUGUCAGGAUAUGCCGUUGGAUUGACAUCGUCGUUCGGGUAGAAGGGACUGCGU | 47.6 nM | 53.1 nM | – | – |
| UGGUAACAUGAGGAUCACCCAUGUCAGGAUAUCAGUAAGAAUAGAUUAGAUUAGAAUAUGAGAAGGGACUAUAU | 37.3 nM | 31.6 nM | – | – |
| UGGUACAUCGGAGGAUAUCAUGUAAAUACAUGAGGAUCACCCAUGUCGUACGAGAGUACGGAGAUUGAGAAGGCCGAUGUACCU | – | – | 25.7 nM | 15 nM |
| UGGUACAUGAGGAUCACCCAUGUAAGAGCCCUCAUGCGAUGUAGAAGGAUAAUGGGAGUACUGCUAUAGGAUAUACAUGAGUUU | 145 nM | 147 nM | – | – |
